From ChEMBL document CHEMBL1687886, “N-cyclic bay-substituted perylene G-quadruplex ligands have selective antiproliferative effects on cancer cells and induce telomere damage” (J Med Chem, 2011)
Calls of active or inactive are those of the source. The calls are words filed in the database; no cut-off is given here.

What was measured:
[1] = tested on: Nucleic Acid; test: Binding affinity to human DK66 duplex DNA structure assessed as second step association constant by electrospray ionization mass spectrometry; type: nucleic-acid assay
Outline: (§1)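 ESI-MS in 150 mM ammonium acetate; DNA 5 μM final (per duplex or quadruplex unit); ligand at drug/DNA ratios 0.5 to 4. Methanol (15%) added just before injection, after binding equilibrium. K1 and K2 for 1:1 and 2:1 complexes, and % bound DNA, taken from relative peak intensities assuming equal response factors. At least three repeats.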

[2] = tested on: BJ; test: Delocalization of TRF2 protein from […] in human BJ cells expressing SV40 early protein EHLT by chromatin immunoprecipitation assay; type: functional, cell-based
Outline: (§2)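 BJ-EHLT cells treated 24 or 72 h. Formaldehyde-crosslinked chromatin immunoprecipitated with anti-TRF1, anti-TRF2 or anti-POT1; β-actin antibody as negative control. Precipitates blotted and probed for telomeric repeats (ALU probe as nonspecific). Densitometry gives percentage of precipitated DNA relative to input (10% and 1%). Four independent experiments, SD.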

[3] = tested on: BJ; test: Cell cycle arrest in human BJ cells expressing TERT assessed as accumulation at G2/M stage at 0.5 uM after 96 hrs by propidium iodide staining based flow cytometry (reference value: 4%); type: ADME
[4] = tested on: BJ; test: Induction of DNA damage response in human BJ cells expressing human TERT assessed as phosphorylation of […] at 1 uM after 24 hrs by immunofluorescence; type: functional, cell-based
Outline: (§3)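 BJ-EHLT and BJ-hTERT fibroblasts exposed to a range of concentrations for 24 h. Fixed in 2% formaldehyde, permeabilized in 0.25% Triton X-100, immunostained for γ-H2AX and 53BP1. Percentage of positive cells scored. Three independent experiments, SD.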

[5] = tested on: BJ; test: Growth inhibition of human BJ cells expressing SV40 early region EHLT at 0.5 uM on day 8 by trypan blue assay; type: functional; conditions: 192 h, read-out: GI
Outline: (§4)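 Cells seeded at 5 ×10^4 per dish; compounds freshly dissolved and added to the medium 24 h after plating, at 0.5 μM or 3 μM (3 μM only for one derivative). Cell number by Coulter counting and viability by trypan blue exclusion daily, day 1 to day 8. Growth inhibition of treated vs untreated cells calculated at days 2, 4, 6 and 8. Representative experiments in quintuplicate, SD shown.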

[6] = tested on: Nucleic Acid; test: Binding affinity to human DK66 duplex DNA structure assessed as bound DNA at 5:20 DNA to drug ratio by electrospray ionization mass spectrometry; type: nucleic-acid assay; outline: as §1
[7] = tested on: BJ; test: Induction of DNA damage response in human BJ cells expressing SV40 early region EHLT assessed as phosphorylation of […] after 24 hrs by immunofluorescence method; type: functional, cell-based; outline: as §3
[8] = tested on: BJ; test: Antiproliferative activity against human BJ cells expressing SV40 early region EHLT at 0.5 uM after 24 hrs by Coulter counter method; type: functional, cell-based; conditions: TDE = time-dependent effect, in the assay text read “after 2 to 8 days” for “after 24 hrs”; outline: as §4
[9] = tested on: Nucleic Acid; test: Binding affinity to human 21-TT G-quadruplex DNA structure assessed as second step association constant by electrospray ionization mass spectrometry; type: nucleic-acid assay; outline: as §1
[10] = tested on: BJ; test: Induction of DNA damage response in human BJ cells expressing SV40 early protein EHLT assessed as accumulation of PCNA in S-phase by Hoechst staining based Leica deconvolution microscopic analysis; type: functional, cell-based
Outline: (§5)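 BJ-EHLT cells co-immunostained for γ-H2AX and PCNA, nuclei counterstained with Hoechst, imaged by deconvolution microscopy. Percentages of γ-H2AX+/PCNA− and γ-H2AX+/PCNA+ nuclei scored. Mean of three independent experiments.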

[11] = tested on: BJ; test: Cell cycle arrest in human BJ cells expressing TERT assessed as accumulation at G2/M stage at 0.5 uM after 72 hrs by propidium iodide staining based flow cytometry (reference value: 5%); type: ADME
[12] = tested on: BJ; test: Induction of telomere dysfunction induced foci n human BJ cells expressing SV40 early protein EHLT assessed as increase in gamma H2AX/TRF1 co-localization at 1 uM by Deconvolution microscopy; type: functional
Outline: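 BJ-EHLT cells stained for TRF1 together with γ-H2AX or 53BP1 and imaged by deconvolution microscopy. Cells with four or more γ-H2AX/TRF1 foci scored as TIF positive; percentage of TIF-positive cells and mean TIFs per nucleus recorded. Mean of three experiments, SD.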

[13] = tested on: Nucleic Acid; test: Binding affinity to human DK66 duplex DNA structure assessed as first step association constant by electrospray ionization mass spectrometry; type: nucleic-acid assay; outline: as §1
[14] = tested on: BJ; test: Induction of DNA damage response in human BJ cells expressing SV40 early protein EHLT assessed as accumulation of gamma-H2AX foci in S-phase by Hoechst staining based Leica deconvolution microscopic analysis; type: functional; outline: as §5
[15] = tested on: BJ; test: Antiproliferative activity against human BJ cells expressing TERT at 3 uM after 2 to 8 days by trypan blue assay; type: functional, cell-based; conditions: 0.5 uM, in the assay text read “at 0.5 uM” for “at 3 uM”; outline: as §4
[16] = tested on: Nucleic Acid; test: Binding affinity to human 21-TT G-quadruplex DNA structure at 1:5 DNA to calf thymus DNA ratio by competitive inhibition assay; type: nucleic-acid assay; design: concentration or dose not given beside the values
Outline: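 ESI-MS competition: quadruplex DNA and ligand each 5 μM final, plus calf thymus DNA at duplex/quadruplex ratios 1 and 5 (by phosphate concentration), in ammonium acetate. Percentage bound quadruplex and normalized bound quadruplex (N%) measured by mass spectrometry. SD over at least three independent experiments.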

[17] = tested on: BJ; test: Cell cycle arrest in human BJ cells expressing TERT assessed as accumulation at S stage at 0.5 uM after 48 hrs by propidium iodide staining based flow cytometry (reference value: 12%); type: ADME
[18] = tested on: BJ; test: Cell cycle arrest in human BJ cells expressing TERT assessed as accumulation at G2/M stage at 0.5 uM after 24 hrs by propidium iodide staining based flow cytometry (reference value: 17%); type: ADME
[19] = tested on: BJ; test: Cell cycle arrest in human BJ cells expressing TERT assessed as accumulation at S stage at 0.5 uM after 96 hrs by propidium iodide staining based flow cytometry (reference value: 9%); type: ADME
[20] = tested on: Nucleic Acid; test: Stabilization of 21-mer human F21T G4-telomeric quadruplex assessed as change in melting temperature at 1 uM by FRET assay; type: nucleic-acid assay
[21] = tested on: BJ; test: Induction of DNA damage response in human BJ cells expressing human TERT assessed as phosphorylation of gamma H2AX at 1 uM after 24 hrs by immunofluorescence; type: functional, cell-based; outline: as §3
[22] = tested on: BJ; test: Delocalization of POT1 protein from […] in human BJ cells expressing SV40 early protein EHLT after 24 hrs by chromatin immunoprecipitation assay; type: functional, cell-based; outline: as §2
[23] = tested on: BJ; test: Cell cycle arrest in human BJ cells expressing TERT assessed as accumulation at G0/G1 stage at 0.5 uM after 96 hrs by propidium iodide staining based flow cytometry (reference value: 86%); type: ADME
[24] = target: Telomerase reverse transcriptase (Homo sapiens, UniProt O14746); test: Inhibition of human Telomerase activity in cell free system by TRAP assay
Chain of Telomerase reverse transcriptase (O14746 whole entry): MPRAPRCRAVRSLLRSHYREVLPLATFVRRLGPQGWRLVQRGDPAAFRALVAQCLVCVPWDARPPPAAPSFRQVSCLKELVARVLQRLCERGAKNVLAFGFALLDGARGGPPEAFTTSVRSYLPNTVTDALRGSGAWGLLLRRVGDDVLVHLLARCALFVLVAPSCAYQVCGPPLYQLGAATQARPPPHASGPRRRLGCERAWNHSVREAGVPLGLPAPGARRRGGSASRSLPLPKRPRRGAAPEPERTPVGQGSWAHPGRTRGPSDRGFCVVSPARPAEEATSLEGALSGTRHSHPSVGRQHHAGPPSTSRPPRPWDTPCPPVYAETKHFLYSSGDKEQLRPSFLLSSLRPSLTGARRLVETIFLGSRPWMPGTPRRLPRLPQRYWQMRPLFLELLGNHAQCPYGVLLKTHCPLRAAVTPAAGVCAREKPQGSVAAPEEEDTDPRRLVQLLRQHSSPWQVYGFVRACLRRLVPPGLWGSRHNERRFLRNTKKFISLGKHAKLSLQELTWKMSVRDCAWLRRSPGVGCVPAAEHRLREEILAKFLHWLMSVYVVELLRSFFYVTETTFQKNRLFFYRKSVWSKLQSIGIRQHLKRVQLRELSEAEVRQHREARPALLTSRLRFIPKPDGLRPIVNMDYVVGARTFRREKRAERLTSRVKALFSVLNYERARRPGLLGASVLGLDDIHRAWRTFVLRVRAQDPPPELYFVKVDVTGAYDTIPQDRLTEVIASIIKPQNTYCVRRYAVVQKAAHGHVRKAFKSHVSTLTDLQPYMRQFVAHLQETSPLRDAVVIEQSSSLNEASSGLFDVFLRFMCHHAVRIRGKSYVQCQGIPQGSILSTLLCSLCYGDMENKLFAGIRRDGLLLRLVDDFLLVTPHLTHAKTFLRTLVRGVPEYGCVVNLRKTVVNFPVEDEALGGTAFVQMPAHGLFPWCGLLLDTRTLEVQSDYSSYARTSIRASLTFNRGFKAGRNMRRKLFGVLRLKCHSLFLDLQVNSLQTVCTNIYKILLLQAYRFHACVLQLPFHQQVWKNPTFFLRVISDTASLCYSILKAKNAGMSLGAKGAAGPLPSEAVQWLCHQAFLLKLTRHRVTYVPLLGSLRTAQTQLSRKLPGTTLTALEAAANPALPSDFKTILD
Outline: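 Cell-free TRAP: protein extract incubated with compound at 1 to 50 μM so telomerase elongates the substrate oligonucleotide. Before PCR, phenol/chloroform/isoamyl-alcohol (50:49:1) extraction removes the ligand and DNA is precipitated overnight at -20 °C. Amplification uses a 36 bp ITAS; products are resolved on 12% PAGE and stained with SYBR Green. Signals are corrected by the no-extract control and normalized to untreated, giving dose-response IC50. Mean of three experiments.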

[25] = tested on: BJ; test: Induction of DNA damage response in human BJ cells expressing SV40 early region EHLT assessed as phosphorylation of gamma H2AX at 0.25 uM after 24 hrs by immunofluorescence method; type: functional, cell-based; outline: as §3

O=C1c2ccc3c4ccc5c6c(cc(N7CCCCC7)c(c7ccc(c2c37)C(=O)N1CCOCCN1CCCCC1)c64)C(=O)N(CCOCCN1CCCCC1)C5=O
log Ks [1]: 4.2 | Activity [2]: inactive | Activity [3]: 2.2% | Activity [4]: inactive | inhibition of growth at 0.5 µM [5]: 50% | Activity [6]: 21% | Activity [7]: Active | Activity [8]: tde | log Ks [9]: 5 | Activity [10]: Active | Activity [11]: 5.1% | Activity [12]: 50% | log Ks [13]: 3.9 | Activity [14]: 80% | Activity [15]: Non-toxic | Activity [16]: 39% | Activity [17]: 14% | Activity [18]: 16.1% | Activity [19]: 1.5% | ΔTm [20]: 23 °C | Activity [21]: inactive | Activity [22]: Active | Activity [23]: 96.3% | IC50 [24]: 10 µM | Activity [25]: Active
